Assay results reported in ChEMBL document CHEMBL1926513, “Synthesis of novel cinnamanilides as potential immunosuppressive agents” (Eur J Med Chem, 2012).
The source made the active and inactive calls. The calls are words filed in the database; no cut-off is given here.

What was measured:
[1] = Immunosuppressive activity in BALB/c mouse splenocytes assessed as inhibition of CD3/CD28-induced cell proliferation after 48 hrs by MTT assay; format: functional, cell-based; conditions: Splenocyte
Method in brief: (§1)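 Splenocytes from 6 to 8 week-old BALB/c mice (erythrocytes lysed with ammonium chloride, washed in PBS/2% FBS) plated at 5 × 10⁵ cells/well in RPMI 1640 with 10% FBS and antibiotics; CD3/CD28 co-stimulation with compound ([…] as printed for single-concentration screen, or a concentration series for IC50) for 48 h; survival by MTT.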

[2] = Immunosuppressive activity in BALB/c mouse splenocytes assessed as inhibition of CD3/CD28-induced cell proliferation at 5 ug/mL after 48 hrs by MTT assay; format: functional; conditions: Splenocyte; method in brief: as §1
Splenocyte = test: Cytotoxicity against CD3/CD28-induced BALB/c mouse splenocytes at 1 to 10 ug/mL after 48 hrs by MTT assay; format: functional, cell-based
Method in brief: (§2)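 Spleen cells from 6 to 8 week-old BALB/c mice, single-cell suspension, erythrocytes depleted with ammonium chloride, washed in PBS/2% FBS; 5 × 10⁵ cells/well in RPMI 1640 with 10% FBS, penicillin, streptomycin; unstimulated or CD3/CD28-co-stimulated cells exposed to varied compound concentrations for 48 h; viability by MTT. Compounds from DMSO stocks diluted in RPMI-1640/10% FBS.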

[3] = Cytotoxicity against BALB/c mouse splenocytes at 1 to 10 ug/mL after 48 hrs by MTT assay; format: cell-based; conditions: splenocyte; method in brief: as §2

## CO/C(=C\c1ccc(OC)cc1)C(=O)Nc1ccc(Cl)cc1
[1]
  IC50: 14.7 µM
[2]
  inhibition at 5 µg/mL: > 50%

## CO/C(=C\c1ccc(Br)cc1)C(=O)Nc1ccc(F)cc1
[2]
  inhibition at 5 µg/mL: < 50%

## CO/C(=C\c1ccc(Br)cc1)C(=O)Nc1ccc(OC)cc1
[2]
  inhibition at 5 µg/mL: < 50%

## CO/C(=C\c1ccc(Cl)cc1)C(=O)Nc1ccc(F)cc1
[1]
  IC50: 14 µM
[2]
  inhibition at 5 µg/mL: > 50%

## CO/C(=C\c1ccc(Br)cc1)C(=O)Nc1ccc(C(C)C)cc1
[2]
  inhibition at 5 µg/mL: < 50%

## CO/C(=C\c1ccc(F)cc1)C(=O)Nc1ccc(OC)cc1
[1]
  IC50: 13.5 µM
[2]
  inhibition at 5 µg/mL: > 50%

## CO/C(=C\c1ccc(OC)cc1)C(=O)Nc1ccc(C(C)C)cc1
[2]
  inhibition at 5 µg/mL: < 50%

## CO/C(=C\c1ccc(Br)cc1)C(=O)Nc1ccc(Cl)cc1
[2]
  inhibition at 5 µg/mL: < 50%

## CO/C(=C\c1ccc(Cl)cc1)C(=O)Nc1ccc(Cl)cc1
[2]
  inhibition at 5 µg/mL: < 50%

## CO/C(=C\c1ccccc1)C(=O)Nc1ccc(C(C)C)cc1
[1]
  IC50: 3.46 µM
Splenocyte
  Activity: Active
[3]
  Activity: Non-toxic
[2]
  inhibition at 5 µg/mL: > 50%

## CO/C(=C\c1ccc(OC)cc1)C(=O)Nc1ccc(C)cc1
[1]
  IC50: 0.94 µM
Splenocyte
  Activity: Active
[3]
  Activity: Non-toxic
[2]
  inhibition at 5 µg/mL: > 50%

## CO/C(=C\c1ccc(F)cc1)C(=O)Nc1ccc(Br)cc1
[2]
  inhibition at 5 µg/mL: < 50%

## CO/C(=C\c1ccc(Cl)cc1)C(=O)Nc1ccc(C)cc1
[1]
  IC50: 12.7 µM
[2]
  inhibition at 5 µg/mL: > 50%

## CO/C(=C\c1ccc(Br)cc1)C(=O)Nc1ccc(C)cc1
[1]
  IC50: 12.9 µM
[2]
  inhibition at 5 µg/mL: > 50%

## CO/C(=C\c1ccccc1)C(=O)Nc1ccc(Br)cc1
[2]
  inhibition at 5 µg/mL: < 50%

## CO/C(=C\c1ccc(F)cc1)C(=O)Nc1ccc(Cl)cc1
[1]
  IC50: 9.48 µM
[2]
  inhibition at 5 µg/mL: > 50%

## CO/C(=C\c1ccc(Br)cc1)C(=O)Nc1ccc(Br)cc1
[2]
  inhibition at 5 µg/mL: < 50%

## CO/C(=C\c1ccc(OC)cc1)C(=O)Nc1ccccc1
[2]
  inhibition at 5 µg/mL: < 50%

## CO/C(=C\c1ccc(OC)cc1)C(=O)Nc1ccc(Br)cc1
[1]
  IC50: 1.77 µM
Splenocyte
  Activity: Active
[3]
  Activity: Non-toxic
[2]
  inhibition at 5 µg/mL: > 50%

## CO/C(=C\c1ccc(Cl)cc1)C(=O)Nc1ccc(OC)cc1
[2]
  inhibition at 5 µg/mL: < 50%

## CO/C(=C\c1ccc(F)cc1)C(=O)Nc1ccc(C)cc1
[2]
  inhibition at 5 µg/mL: < 50%

## CO/C(=C\c1ccc(OC)cc1)C(=O)Nc1ccc(F)cc1
[2]
  inhibition at 5 µg/mL: < 50%

## CO/C(=C\c1ccc(Cl)cc1)C(=O)Nc1ccc(Br)cc1
[1]
  IC50: 11 µM
[2]
  inhibition at 5 µg/mL: > 50%

## CO/C(=C\c1ccccc1)C(=O)Nc1ccccc1
[1]
  IC50: 15.2 µM
[2]
  inhibition at 5 µg/mL: > 50%

## CO/C(=C\c1ccc(OC)cc1)C(=O)Nc1ccc(OC)cc1
[2]
  inhibition at 5 µg/mL: < 50%

## CO/C(=C\c1ccccc1)C(=O)Nc1ccc(F)cc1
[1]
  IC50: 4.94 µM
[2]
  inhibition at 5 µg/mL: > 50%

## CO/C(=C\c1ccc(F)cc1)C(=O)Nc1ccccc1
[2]
  inhibition at 5 µg/mL: < 50%

## CO/C(=C\c1ccc(F)cc1)C(=O)Nc1ccc(C(C)C)cc1
[1]
  IC50: 4.66 µM
Splenocyte
  Activity: Active
[3]
  Activity: Non-toxic
[2]
  inhibition at 5 µg/mL: > 50%

## CO/C(=C\c1ccccc1)C(=O)Nc1ccc(C)cc1
[1]
  IC50: 16.6 µM
[2]
  inhibition at 5 µg/mL: > 50%

## CO/C(=C\c1ccccc1)C(=O)Nc1ccc(Cl)cc1
[1]
  IC50: 17 µM
[2]
  inhibition at 5 µg/mL: > 50%

## CO/C(=C\c1ccccc1)C(=O)Nc1ccc(OC)cc1
[2]
  inhibition at 5 µg/mL: < 50%

## CO/C(=C\c1ccc(Cl)cc1)C(=O)Nc1ccccc1
[2]
  inhibition at 5 µg/mL: < 50%

## CO/C(=C\c1ccc(Br)cc1)C(=O)Nc1ccccc1
[2]
  inhibition at 5 µg/mL: < 50%

## CO/C(=C\c1ccc(Cl)cc1)C(=O)Nc1ccc(C(C)C)cc1
[2]
  inhibition at 5 µg/mL: < 50%

## CO/C(=C\c1ccc(F)cc1)C(=O)Nc1ccc(F)cc1
[2]
  inhibition at 5 µg/mL: < 50%
